Series [1] is described as follows: Cytotoxicity against human HCT116 cells after 5 days by sulforhodamine B assay. The class given is functional, HCT-116. The essentials:
(§1)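 Cancer lines were seeded at 800–6000 cells per well according to growth rate, 24 h before compound overlay. After culture, cells were fixed in situ and stained with sulforhodamine B. GI50 values were derived by curve fitting.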

Series [2] can be described thus: Cytotoxicity against human OVCAR3 cells after 5 days by sulforhodamine B assay. The class given is functional, OVCAR-3.
The target in series [3] is T1, Aurora kinase A (Homo sapiens, UniProt O14965).
T1 sequence (O14965 whole entry): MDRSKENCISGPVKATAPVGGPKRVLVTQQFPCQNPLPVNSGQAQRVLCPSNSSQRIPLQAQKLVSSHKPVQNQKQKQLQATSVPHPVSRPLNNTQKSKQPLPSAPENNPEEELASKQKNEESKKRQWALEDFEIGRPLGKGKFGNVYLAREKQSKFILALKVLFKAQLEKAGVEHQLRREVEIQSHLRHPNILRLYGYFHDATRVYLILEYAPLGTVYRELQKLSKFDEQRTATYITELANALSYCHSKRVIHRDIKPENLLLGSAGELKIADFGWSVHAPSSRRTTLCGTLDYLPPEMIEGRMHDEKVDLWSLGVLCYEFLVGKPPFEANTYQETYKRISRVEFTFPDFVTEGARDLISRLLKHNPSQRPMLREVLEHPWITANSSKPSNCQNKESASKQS
As to the kind of experiment: Inhibition of recombinant AURKA (unknown origin) preincubated for 15 mins prior to ATP addition by FRET-based homogenous assay.

Series [4] can be described thus: Half life in mouse liver microsomes at 1 uM by LC-MS analysis. The class given is ADME. The settings on record: liver microsomes. In general terms: Liver microsomes are a subcellular fraction often used to study metabolism.
Series [5] in a line: Cmax in athymic CD1 nude mouse at 10 mg/kg, po by LC-MS/MS analysis. The class given is ADME, organism-based. Set-up: dose 10 mg/kg, route oral. The settings on record: athymic CD1 nude, in vivo.
Series [6] is described as follows: Half life in iv dosed dog. The class given is ADME, organism-based, Canis lupus familiaris. The settings on record: in vivo.
The nature of series [7]: Oral bioavailability in dog. The class given is ADME, organism-based, Canis lupus familiaris. The conditions noted are these: in vivo.
In series [8] the test system is Mus musculus. As to the kind of experiment: Toxicity in po dosed CD-1 nude mouse assessed as signs of overt toxicity administered as qd for 21 days. The conditions noted are these: in vivo, 504 h. The class given is organism-based. The gist of the method: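 Female nude mice bearing subcutaneous tumors (80–120 mm³ at randomization) received vehicle (10% NMP/40% PEG400/50% water) or compound by daily oral dosing for 21 days. Doses were the MTD and ~2/3 MTD. Body weight and tumor volume were measured three times weekly. The MTD criterion (n = 3) was no body-weight loss over 20% and not moribund.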

Series [9] concerns the target Mast/stem cell growth factor receptor Kit (Homo sapiens, UniProt P10721, V560G). Put plainly: Inhibition of human cKit V560G mutant by millipore radiometric assay. The essentials: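 Radiometric profiling against a 278-kinase panel was done with ATP at Km. Half-maximal inhibitory concentrations were then determined for the kinases most inhibited.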
The target in series [10] is T2, Dual specificity protein kinase TTK (Homo sapiens, UniProt P33981).
T2 sequence (P33981 whole entry): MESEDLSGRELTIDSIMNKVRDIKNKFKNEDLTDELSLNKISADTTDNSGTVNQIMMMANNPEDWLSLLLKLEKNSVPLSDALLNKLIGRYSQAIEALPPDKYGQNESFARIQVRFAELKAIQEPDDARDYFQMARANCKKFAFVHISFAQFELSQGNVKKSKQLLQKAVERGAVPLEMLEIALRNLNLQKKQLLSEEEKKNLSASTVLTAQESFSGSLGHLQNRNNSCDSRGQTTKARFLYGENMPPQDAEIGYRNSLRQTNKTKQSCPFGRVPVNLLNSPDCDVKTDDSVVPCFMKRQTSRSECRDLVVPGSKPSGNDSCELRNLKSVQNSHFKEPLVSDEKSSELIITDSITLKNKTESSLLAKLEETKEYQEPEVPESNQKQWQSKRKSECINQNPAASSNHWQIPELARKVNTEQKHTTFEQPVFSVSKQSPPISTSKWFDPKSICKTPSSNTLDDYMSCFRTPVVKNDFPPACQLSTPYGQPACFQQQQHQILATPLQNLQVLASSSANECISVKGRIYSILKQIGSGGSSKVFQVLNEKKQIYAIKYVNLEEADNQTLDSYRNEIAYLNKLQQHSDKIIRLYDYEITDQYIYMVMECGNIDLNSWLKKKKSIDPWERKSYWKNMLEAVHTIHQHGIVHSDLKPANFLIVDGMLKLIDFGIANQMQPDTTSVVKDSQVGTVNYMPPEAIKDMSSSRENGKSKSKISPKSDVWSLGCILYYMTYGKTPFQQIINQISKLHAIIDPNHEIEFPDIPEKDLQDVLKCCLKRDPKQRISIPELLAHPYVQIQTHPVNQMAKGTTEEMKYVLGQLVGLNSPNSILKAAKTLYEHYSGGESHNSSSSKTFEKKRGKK
Put plainly: Competitive inhibition of amino terminal GST-fused full length human TTK using His6-SUMO-TTK-N as substrate by Lineweaver-Burk plot analysis in presence of ATP. The conditions noted are these: read-out: Ki(app).

A short description of series [11]: Cytotoxicity against human SKBR3 cells after 5 days by sulforhodamine B assay. The settings on record: SK-BR-3, 120 h. The class given is functional. The gist of the method:
as §1
(In general: In SRB staining, fixed cells bind dye roughly in proportion to their protein.)

The test system of series [12] is MCF7. As to the kind of experiment: Cytotoxicity against human MCF7 cells after 5 days by sulforhodamine B assay. The conditions noted are these: MCF7, 120 h. The class given is functional. The gist of the method: as §1
The nature of series [13]: Cytotoxicity against human PC3 cells after 5 days by sulforhodamine B assay. The class given is functional. The settings on record: PC-3, 120 h. The gist of the method: as §1
A short description of series [14]: Plasma protein binding in dog. The conditions noted are these: read-out: PPB (converted). The class given is ADME, cell-free, Canis lupus familiaris.

Mast/stem cell growth factor receptor Kit, sequence (P10721 26-976 V560G limits assumed): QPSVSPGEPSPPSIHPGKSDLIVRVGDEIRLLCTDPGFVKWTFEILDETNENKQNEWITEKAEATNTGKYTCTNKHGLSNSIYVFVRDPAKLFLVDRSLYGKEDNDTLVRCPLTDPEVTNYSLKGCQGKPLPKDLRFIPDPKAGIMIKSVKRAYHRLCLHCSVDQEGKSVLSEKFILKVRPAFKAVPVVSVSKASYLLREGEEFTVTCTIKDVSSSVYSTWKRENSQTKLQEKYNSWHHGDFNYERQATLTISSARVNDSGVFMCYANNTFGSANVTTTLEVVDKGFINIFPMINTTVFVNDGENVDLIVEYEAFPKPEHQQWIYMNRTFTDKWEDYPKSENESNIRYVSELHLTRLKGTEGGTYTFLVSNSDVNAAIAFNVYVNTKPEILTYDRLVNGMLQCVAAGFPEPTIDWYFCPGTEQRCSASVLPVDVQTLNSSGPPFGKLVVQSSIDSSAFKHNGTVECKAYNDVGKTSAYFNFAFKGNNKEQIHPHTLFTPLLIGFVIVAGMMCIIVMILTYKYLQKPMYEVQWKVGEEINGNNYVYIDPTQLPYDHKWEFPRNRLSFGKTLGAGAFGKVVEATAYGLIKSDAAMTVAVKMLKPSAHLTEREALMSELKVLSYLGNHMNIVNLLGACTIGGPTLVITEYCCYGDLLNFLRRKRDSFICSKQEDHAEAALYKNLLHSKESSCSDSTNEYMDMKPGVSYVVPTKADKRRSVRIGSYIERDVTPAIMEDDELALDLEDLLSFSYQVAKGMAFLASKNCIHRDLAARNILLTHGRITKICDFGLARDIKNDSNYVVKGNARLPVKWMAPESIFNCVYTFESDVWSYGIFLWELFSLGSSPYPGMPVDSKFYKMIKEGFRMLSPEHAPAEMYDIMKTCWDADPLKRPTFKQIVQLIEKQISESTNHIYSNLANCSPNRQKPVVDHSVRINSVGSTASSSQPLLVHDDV

For `O=C(N[C@@H](c1ccccn1)C1CC1)c1ccc2[nH]nc(-c3ccc(N4[C@H]5CC[C@H]4CC(O)C5)cc3)c2c1` (stereo in doubt; 75), the GI50 – broadly, the concentration that inhibits growth by half – in series [1] worked out at 17 nM; in series [2] it was 80 nM; in series [11] it was 8 nM; in series [12], 15 nM; in series [13] it was 60 nM. The values for the IC50 in [3] and in [9] were 1300 nM and 490 nM, respectively. Moreover, in series [4], the half-life – broadly, the time needed for the level to fall by half in the phase considered – at 1 µM was greater than 60 min. For the same compound, the peak concentration (Cmax) (in general, the maximum level reached in the sampled fluid or tissue) in series [5] is 2000 ng/mL. In [6], the half-life is 72 min. Moreover, the bioavailability – broadly, dose-corrected exposure relative to a reference, in per cent – in series [7] is 43%. The Activity entry in series [8] was “Non-toxic”. In addition, the Ki in series [10] amounted to 0.7 nM. In series [14], the fraction unbound is 0.114.

(Values after ChEMBL document CHEMBL3421533, “The Discovery of Orally Bioavailable Tyrosine Threonine Kinase (TTK) Inhibitors: 3-(4-(heterocyclyl)phenyl)-1H-indazole-5-carboxamides as Anticancer Agents” (J Med Chem, 2015).)
